Assay results from ChEMBL document CHEMBL3352070, “Dammarane triterpenes as potential SIRT1 activators from the leaves of Panax ginseng” (J Nat Prod, 2014).
Active and inactive are the calls of the source. The calls are words filed in the database; no cut-off is given here.

Key:
[1] = target: T1, NAD-dependent protein deacetylase sirtuin-1 (Homo sapiens) (UniProt Q96EB6); test: Activation of SIRT1 (unknown origin) at 10 to 20 ug/mL using Fluor de Lys-SIRT1 peptide by in vitro enzyme-based SIRT1-NAD/NADH assay
T1 sequence (whole entry): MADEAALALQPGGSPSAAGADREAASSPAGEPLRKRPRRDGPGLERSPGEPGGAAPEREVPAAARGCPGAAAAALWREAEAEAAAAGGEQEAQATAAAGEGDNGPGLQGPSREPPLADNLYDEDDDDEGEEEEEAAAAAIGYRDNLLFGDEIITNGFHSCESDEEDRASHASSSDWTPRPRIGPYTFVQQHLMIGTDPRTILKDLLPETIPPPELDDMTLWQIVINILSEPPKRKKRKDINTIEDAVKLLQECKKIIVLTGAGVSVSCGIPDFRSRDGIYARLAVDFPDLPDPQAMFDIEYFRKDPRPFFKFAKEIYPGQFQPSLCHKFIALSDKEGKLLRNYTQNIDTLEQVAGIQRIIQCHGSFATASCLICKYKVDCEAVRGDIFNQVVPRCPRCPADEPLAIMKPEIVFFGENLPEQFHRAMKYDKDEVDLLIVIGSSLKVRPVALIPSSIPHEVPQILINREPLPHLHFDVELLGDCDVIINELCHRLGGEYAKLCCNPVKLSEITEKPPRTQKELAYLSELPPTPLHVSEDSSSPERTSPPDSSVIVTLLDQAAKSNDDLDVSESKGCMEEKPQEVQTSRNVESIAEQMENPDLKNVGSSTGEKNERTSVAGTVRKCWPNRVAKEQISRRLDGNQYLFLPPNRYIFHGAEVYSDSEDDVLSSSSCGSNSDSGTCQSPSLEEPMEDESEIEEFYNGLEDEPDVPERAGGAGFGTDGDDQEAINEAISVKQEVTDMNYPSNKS
Outline: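 SIRT1 enzyme at 0.02 U/μL in Tris-HCl pH 8.0 buffer with BSA, MgCl2, KCl and NaCl, preincubated with compound for 5 min at room temperature. Reaction started with 500 μM NAD+ and 100 μM Fluor de Lys-SIRT1 substrate (stock solution), run 1 h at room temperature. Quenched with Developer II plus 2 mM nicotinamide for 30 min, then fluorescence read at ex 360/em 450 nm. DMSO and no-enzyme controls.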

[2] = target: T1, NAD-dependent protein deacetylase sirtuin-1 (Homo sapiens); test: Activation of flag-tagged SIRT1 (unknown origin) expressed in HEK293 cells at 2.5 to 5 ug/mL after 12 hrs by SIRT1-p53 luciferase reporter gene based assay; format: cell-based
HEK293 = test: Toxicity against HEK293 cells at 10 to 20 ug/ml; format: cell-based; settings: human
[3] = target: T1, NAD-dependent protein deacetylase sirtuin-1 (Homo sapiens); test: Activation of SIRT1 (unknown origin) expressed in HEK293 cells assessed as increase in NAD+/NADH ratio at 2.5 to 5 ug/mL after 12 hrs; format: cell-based
Outline: (§1)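 HEK293 cells grown in DMEM with 10% FBS at 37 °C, 5% CO2, and treated with compound for 12 h. NAD+/NADH ratio measured in whole-cell extracts with a red-fluorescence NAD/NADH quantitation kit.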

[4] = target: T1, NAD-dependent protein deacetylase sirtuin-1 (Homo sapiens); test: Activation of flag-tagged SIRT1 (unknown origin) expressed in HEK293 cells at 10 to 20 ug/mL after 12 hrs by SIRT1-p53 luciferase reporter gene based assay; format: cell-based
[5] = target: T1, NAD-dependent protein deacetylase sirtuin-1 (Homo sapiens); test: Activation of SIRT1 (unknown origin) expressed in HEK293 cells assessed as increase in NAD+/NADH ratio at 10 to 20 ug/mL after 12 hrs; format: cell-based; outline: as §1
[6] = target: T1, NAD-dependent protein deacetylase sirtuin-1 (Homo sapiens); test: Activation of flag-tagged SIRT1 (unknown origin) expressed in HEK293 cells after 12 hrs by SIRT1-p53 luciferase reporter gene based assay; format: cell-based

| Compound | Activity [4] | Activity [5] | Activity [1] | Activity [2] | Activity (HEK293) | Activity [3] | Activity [6] |
| --- | --- | --- | --- | --- | --- | --- | --- |
| CC(C)=CC/C=C(\C)[C@H]1CC[C@]2(C)[C@@H]1[C@H](O)C[C@@H]1[C@@]3(C)CC[C@H](O)C(C)(C)[C@@H]3[C@@H](O)C[C@]12C | – | – | Dose-dependent effect | Active | Toxic | Active | – |
| CC(C)=CCC[C@](C)(O)[C@H]1CC[C@]2(C)[C@@H]1[C@H](O)C[C@@H]1[C@@]3(C)CC[C@H](O[C@@H]4O[C@H](CO)[C@@H](O)[C@H](O)[C@H]4O[C@@H]4O[C@H](CO)[C@@H](O)[C@H](O)[C@H]4O)C(C)(C)[C@@H]3CC[C@]12C | – | – | Dose-dependent effect | Active | Toxic | Active | Active |
| CC(C)=CCC[C@@](C)(O)[C@H]1CC[C@]2(C)[C@@H]1[C@H](O)C[C@@H]1[C@@]3(C)CC[C@H](O[C@@H]4O[C@H](CO)[C@@H](O)[C@H](O)[C@H]4O[C@@H]4O[C@H](CO)[C@@H](O)[C@H](O)[C@H]4O)C(C)(C)[C@@H]3CC[C@]12C | – | – | – | – | – | – | Dose-dependent effect |

More lines, main results first:

| Activity [4] | Activity [5] | Compound | Activity [1] | Activity [2] | Activity (HEK293) | Activity [3] | Activity [6] |
| --- | --- | --- | --- | --- | --- | --- | --- |
| Active | Active | CC(C)(O)/C=C/C[C@](C)(O)[C@H]1CC[C@]2(C)[C@@H]1C(=O)C[C@@H]1[C@@]3(C)CCC(=O)C(C)(C)[C@@H]3[C@@H](O)C[C@]12C | Dose-dependent effect | – | – | – | – |
| Active | Active | CC(C)=CCC[C@](C)(O)[C@H]1CC[C@]2(C)[C@@H]1C(=O)C[C@@H]1[C@@]3(C)CCC(=O)C(C)(C)[C@@H]3[C@@H](O)C[C@]12C | Dose-dependent effect | – | – | – | – |
